# Measurements: ChEMBL document CHEMBL1158357, “Synthesis of [1,2,4]triazolo[1,5-a]pyridines of potential PGE2 inhibitory properties” (2009)
# Columns and labels:
# Rattus norvegicus [1] = experiment: Antiinflammatory activity in Wistar albino rat assessed as inhibition of carrageenan-induced paw edema volume at 50 mg/kg, po administered 1 hr prior to carrageenan challenge measured after 1 hr; format: functional
# Rattus norvegicus [2] = experiment: Antiinflammatory activity in Wistar albino rat assessed as inhibition of carrageenan-induced paw edema volume at 50 mg/kg, ip administered 1 hr prior to carrageenan challenge measured after 3 hrs; parameters: scale not given: the % may be the effect or the level left; conditions: route intraperitoneal
# Rattus norvegicus [3] = experiment: Antiinflammatory activity in Wistar albino rat assessed as inhibition of carrageenan-induced paw edema volume at 50 mg/kg, ip administered 1 hr prior to carrageenan challenge measured after 2 hrs; parameters: scale not given: the % may be the effect or the level left; conditions: route intraperitoneal
# Rattus norvegicus [4] = experiment: Antiinflammatory activity in Wistar albino rat assessed as inhibition of carrageenan-induced paw edema volume at 50 mg/kg, ip administered 1 hr prior to carrageenan challenge measured after 1 hr; parameters: scale not given: the % may be the effect or the level left; conditions: route intraperitoneal
# Rattus norvegicus [5] = experiment: Antiinflammatory activity in Wistar albino rat assessed as inhibition of carrageenan-induced paw edema volume at 50 mg/kg, po administered 1 hr prior to carrageenan challenge measured after 2 hrs; format: functional
# Rattus norvegicus [6] = experiment: Antiinflammatory activity in Wistar albino rat assessed as inhibition of carrageenan-induced paw edema volume at 50 mg/kg, ip administered 1 hr prior to carrageenan challenge measured after 4 hrs; conditions: route intraperitoneal
# Rattus norvegicus [7] = experiment: Antiinflammatory activity in Wistar albino rat assessed as inhibition of carrageenan-induced paw edema volume at 50 mg/kg, po administered 1 hr prior to carrageenan challenge measured after 3 hrs; format: functional
# Rattus norvegicus [8] = experiment: Antiinflammatory activity in Wistar albino rat assessed as inhibition of carrageenan-induced paw edema volume at 50 mg/kg, po administered 1 hr prior to carrageenan challenge measured after 4 hrs; parameters: scale not given: the % may be the effect or the level left
# Rattus norvegicus [9] = experiment: Antiinflammatory activity in Wistar albino rat assessed as inhibition of carrageenan-induced paw edema volume at 50 mg/kg, po administered 1 hr prior to carrageenan challenge measured after 4 hrs relative to indomethacin; format: functional; parameters: scale not given: the % may be the effect or the level left
# Rattus norvegicus [10] = experiment: Antiinflammatory activity against carrageenan-induced inflammation in albino rat air pouch model assessed as PGE2 level at 10 mg/kg, po administered […] before carrageenan challenge measured after 6 hrs; format: functional
# In short: (§1)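 Male albino rats (200–250 g), 6 per group. A dorsal air pouch was made with 20 ml air s.c. on day 1, 10 ml two days later and 10 ml on day 5. Next day, rats were dosed orally in saline with a few drops of Tween 80 (controls: sterile saline), then given 2 ml 1% carrageenan in saline into the pouch. Exudate was aspirated 6 h later under ether, stored at -20 °C, and PGE2 measured by ELISA kit.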
# Rattus norvegicus [11] = experiment: Antiinflammatory activity against carrageenan-induced inflammation in albino rat air pouch model assessed as PGE2 level at 50 mg/kg, po administered […] before carrageenan challenge measured after 6 hrs; format: functional; in short: as §1
compound,measurement,setting,value
Cn1c([S-])n[n+]2c(N)c(C#N)c(-c3ccc(N4CCOCC4)cc3)c(C#N)c12,Activity,Rattus norvegicus [1],0.203 mL
same,Activity,Rattus norvegicus [2],41.7%
same,Activity,Rattus norvegicus [3],17.2%
same,Activity,Rattus norvegicus [4],1.9%
same,Activity,Rattus norvegicus [5],0.275 mL
same,Activity,Rattus norvegicus [6],0.385 mL
same,Activity,Rattus norvegicus [7],0.303 mL
same,Activity,Rattus norvegicus [8],45.4%
same,Activity,Rattus norvegicus [9],67%
COc1ccc2c(c1)c(CC(=O)O)c(C)n2C(=O)c1ccc(Cl)cc1 [INDOMETHACIN],Activity,Rattus norvegicus [1],0.09 mL
same,Activity,Rattus norvegicus [2],65.4%
same,Activity,Rattus norvegicus [3],52.4%
same,Activity,Rattus norvegicus [4],56.5%
same,Activity,Rattus norvegicus [5],0.158 mL
same,Activity,Rattus norvegicus [10],98.33 pg/mL
same,Activity,Rattus norvegicus [6],0.227 mL
same,Activity,Rattus norvegicus [7],0.18 mL
same,Activity,Rattus norvegicus [8],67.8%
CN1CCN(c2ccc(-c3c(C#N)c(N)[n+]4nc([S-])n(C)c4c3C#N)cc2)CC1,Activity,Rattus norvegicus [1],0.172 mL
same,Activity,Rattus norvegicus [2],38.1%
same,Activity,Rattus norvegicus [3],13.6%
same,Activity,Rattus norvegicus [4],16.9%
same,Activity,Rattus norvegicus [5],0.287 mL
same,Activity,Rattus norvegicus [6],0.447 mL
same,Activity,Rattus norvegicus [7],0.322 mL
same,Activity,Rattus norvegicus [8],36.6%
same,Activity,Rattus norvegicus [9],54%
Cn1c([S-])n[n+]2c(N)c(C#N)c(-c3ccc(N4CCCCC4)cc3)c(C#N)c12,Activity,Rattus norvegicus [1],0.202 mL
same,Activity,Rattus norvegicus [2],32.1%
same,Activity,Rattus norvegicus [3],10.2%
same,Activity,Rattus norvegicus [4],2.4%
same,Activity,Rattus norvegicus [5],0.298 mL
same,Activity,Rattus norvegicus [6],0.345 mL
same,Activity,Rattus norvegicus [7],0.353 mL
same,Activity,Rattus norvegicus [8],51.1%
same,Activity,Rattus norvegicus [9],75.4%
N#Cc1c(-c2ccc(N3CCOCC3)cc2)c(C#N)c2n(Cc3ccccc3)c([S-])n[n+]2c1N,Activity,Rattus norvegicus [1],0.207 mL
same,Activity,Rattus norvegicus [2],6.7%
same,Activity,Rattus norvegicus [3],1.2%
same,Activity,Rattus norvegicus [4],0%
same,Activity,Rattus norvegicus [5],0.328 mL
same,Activity,Rattus norvegicus [6],0.428 mL
same,Activity,Rattus norvegicus [7],0.485 mL
same,Activity,Rattus norvegicus [8],39.3%
same,Activity,Rattus norvegicus [9],58%
C=CCn1c([S-])n[n+]2c(N)c(C#N)c(-c3ccc(N4CCOCC4)cc3)c(C#N)c12,Activity,Rattus norvegicus [1],0.188 mL
same,Activity,Rattus norvegicus [2],25.6%
same,Activity,Rattus norvegicus [3],19.3%
same,Activity,Rattus norvegicus [4],9.2%
same,Activity,Rattus norvegicus [5],0.268 mL
same,Activity,Rattus norvegicus [6],0.278 mL
same,Activity,Rattus norvegicus [7],0.387 mL
same,Activity,Rattus norvegicus [8],60.6%
same,Activity,Rattus norvegicus [9],89.4%
C=CCn1c([S-])n[n+]2c(N)c(C#N)c(-c3ccc(N4CCCCC4)cc3)c(C#N)c12,Activity,Rattus norvegicus [1],0.16 mL
same,Activity,Rattus norvegicus [2],35%
same,Activity,Rattus norvegicus [3],7.5%
same,Activity,Rattus norvegicus [4],22.7%
same,Activity,Rattus norvegicus [5],0.307 mL
same,Activity,Rattus norvegicus [6],0.222 mL
same,Activity,Rattus norvegicus [7],0.338 mL
same,Activity,Rattus norvegicus [8],68.5%
same,Activity,Rattus norvegicus [9],101%
same,Activity,Rattus norvegicus [11],94.5 pg/mL
CCn1c([S-])n[n+]2c(N)c(C#N)c(-c3ccc(N4CCCCC4)cc3)c(C#N)c12,Activity,Rattus norvegicus [1],0.142 mL
same,Activity,Rattus norvegicus [2],55.8%
same,Activity,Rattus norvegicus [3],66.9%
same,Activity,Rattus norvegicus [4],31.4%
same,Activity,Rattus norvegicus [5],0.11 mL
same,Activity,Rattus norvegicus [6],0.272 mL
same,Activity,Rattus norvegicus [7],0.23 mL
same,Activity,Rattus norvegicus [8],61.4%
same,Activity,Rattus norvegicus [9],90.6%
CCn1c([S-])n[n+]2c(N)c(C#N)c(-c3ccccc3OCCOc3ccccc3-c3c(C#N)c(N)[n+]4nc([S-])n(CC)c4c3C#N)c(C#N)c12,Activity,Rattus norvegicus [1],0.188 mL
same,Activity,Rattus norvegicus [2],40%
same,Activity,Rattus norvegicus [3],30.1%
same,Activity,Rattus norvegicus [4],9.2%
same,Activity,Rattus norvegicus [5],0.232 mL
same,Activity,Rattus norvegicus [6],0.16 mL
same,Activity,Rattus norvegicus [7],0.312 mL
same,Activity,Rattus norvegicus [8],77.3%
same,Activity,Rattus norvegicus [9],114%
same,Activity,Rattus norvegicus [11],87.67 pg/mL
Cn1c([S-])n[n+]2c(N)c(C#N)c(-c3ccccc3OCCCOc3ccccc3-c3c(C#N)c(N)[n+]4nc([S-])n(C)c4c3C#N)c(C#N)c12,Activity,Rattus norvegicus [1],0.19 mL
same,Activity,Rattus norvegicus [2],41%
same,Activity,Rattus norvegicus [3],22.6%
same,Activity,Rattus norvegicus [4],8.2%
same,Activity,Rattus norvegicus [5],0.257 mL
same,Activity,Rattus norvegicus [6],0.175 mL
same,Activity,Rattus norvegicus [7],0.307 mL
same,Activity,Rattus norvegicus [8],75.2%
same,Activity,Rattus norvegicus [9],110.9%
same,Activity,Rattus norvegicus [11],92.17 pg/mL
CCn1c([S-])n[n+]2c(N)c(C#N)c(-c3ccc(N4CCOCC4)cc3)c(C#N)c12,Activity,Rattus norvegicus [1],0.118 mL
same,Activity,Rattus norvegicus [2],38.1%
same,Activity,Rattus norvegicus [3],30.1%
same,Activity,Rattus norvegicus [4],43%
same,Activity,Rattus norvegicus [5],0.232 mL
same,Activity,Rattus norvegicus [6],0.317 mL
same,Activity,Rattus norvegicus [7],0.322 mL
same,Activity,Rattus norvegicus [8],55%
same,Activity,Rattus norvegicus [9],81.1%
Cn1c([S-])n[n+]2c(N)c(C#N)c(-c3ccccc3OCCOc3ccccc3-c3c(C#N)c(N)[n+]4nc([S-])n(C)c4c3C#N)c(C#N)c12,Activity,Rattus norvegicus [1],0.097 mL
same,Activity,Rattus norvegicus [2],28.8%
same,Activity,Rattus norvegicus [3],11.7%
same,Activity,Rattus norvegicus [4],53.1%
same,Activity,Rattus norvegicus [5],0.293 mL
same,Activity,Rattus norvegicus [6],0.292 mL
same,Activity,Rattus norvegicus [7],0.37 mL
same,Activity,Rattus norvegicus [8],58.6%
same,Activity,Rattus norvegicus [9],86.4%
N#Cc1c(-c2ccc(N3CCCCC3)cc2)c(C#N)c2n(Cc3ccccc3)c([S-])n[n+]2c1N,Activity,Rattus norvegicus [1],0.192 mL
same,Activity,Rattus norvegicus [2],39.8%
same,Activity,Rattus norvegicus [3],2.1%
same,Activity,Rattus norvegicus [4],7.2%
same,Activity,Rattus norvegicus [5],0.325 mL
same,Activity,Rattus norvegicus [6],0.23 mL
same,Activity,Rattus norvegicus [7],0.313 mL
same,Activity,Rattus norvegicus [8],67.4%
same,Activity,Rattus norvegicus [9],99.4%
same,Activity,Rattus norvegicus [11],102.33 pg/mL
